Assay results reported in ChEMBL document CHEMBL3124843, “Synthesis, cytostatic, antimicrobial, and anti-HCV activity of 6-substituted 7-(het)aryl-7-deazapurine ribonucleosides” (J Med Chem, 2014).
pEC50, pIC50: −log10 of the molar value. Calls of active or inactive are those of the source. The rule behind the calls is not given here.

Columns and labels:
BJ = experiment: Cytostatic activity against human BJ cells after 72 hrs by MTT assay; format: ADME, cell-based
Summary of the method: (§1)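 IC50 is the concentration that cuts cell growth by 50%, read by quantitative metabolic MTT staining after a 3-day treatment. The resistant sublines were made by raising the concentration of the cytotoxic drug step by step. CEM-DNR-bulk (daunorubicin-selected) stably overexpresses mrp-1. K562-TAX (paclitaxel-selected) expresses only mdr-1. HCT116p53−/− carries null p53 alleles. BJ and MRC-5 are nonmalignant fibroblasts.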

[1] = Cytotoxicity against human HuH7 cells infected with Hepatitis C virus subtype 2a; format: cell-based, Huh-7
CCRF-CEM = experiment: Cytostatic activity against human CCRF-CEM cells after 72 hrs by MTT assay; format: functional, cell-based; summary of the method: as §1
[2] = Antiproliferative activity against human HeLaS3 cells after 72 hrs by XTT assay; format: functional, cell-based; conditions: HeLa S3, 72 h
Summary of the method: (§2)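 Antiproliferative test on HL-60 promyelocytic leukemia and HeLa S3 cervical carcinoma cells growing in liquid suspension.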

Enterococcus faecalis = experiment: Antibacterial activity against Enterococcus faecalis CCM 4224 after 24 hrs; format: functional, organism-based
Candida parapsilosis = experiment: Antifungal activity against Candida parapsilosis after 48 hrs; format: functional, organism-based
A549 = experiment: Cytostatic activity against human A549 cells after 72 hrs by MTT assay; format: functional, cell-based; conditions: A549, 72 h; summary of the method: as §1
Candida albicans = experiment: Antifungal activity against Candida albicans after 48 hrs; format: functional, organism-based
Pseudomonas aeruginosa [3] = experiment: Antibacterial activity against multi-resistant Pseudomonas aeruginosa A/16575 after 24 hrs; format: functional, organism-based
[4] = Cytostatic activity against human CEM-DNR-bulk cells after 72 hrs by MTT assay; format: functional, cell-based; summary of the method: as §1
[5] = Cytotoxicity against human HuH7 cells infected with Hepatitis C virus subtype 1b; format: cell-based, Huh-7
Candida tropicalis = experiment: Antifungal activity against Candida tropicalis after 48 hrs; format: functional, organism-based
Escherichia coli [6] = experiment: Antibacterial activity against multi-resistant Escherichia coli C/16702 after 24 hrs; format: functional, organism-based
MRC5 = experiment: Cytostatic activity against human MRC5 cells after 72 hrs by MTT assay; format: ADME, cell-based; conditions: MRC5, 72 h; summary of the method: as §1
K562 [7] = experiment: Cytostatic activity against paclitaxel-resistant human K562 cells after 72 hrs by MTT assay; format: functional, cell-based; conditions: K562, 72 h; summary of the method: as §1
[8] = tested on: Staphylococcus haemolyticus; experiment: Antibacterial activity against methicillin-resistant Staphylococcus haemolyticus A/16568 after 24 hrs; format: functional, organism-based
Pseudomonas aeruginosa [9] = experiment: Antibacterial activity against Pseudomonas aeruginosa CCM 3955 after 24 hrs; format: functional, organism-based
Staphylococcus aureus [10] = experiment: Antibacterial activity against Staphylococcus aureus CCM 3953 after 24 hrs; format: functional, organism-based
HCT-116 [11] = experiment: Cytostatic activity against human HCT116 cells after 72 hrs by MTT assay; format: functional, cell-based; conditions: HCT-116, 72 h; summary of the method: as §1
HepG2 = experiment: Antiproliferative activity against human HepG2 cells after 72 hrs by XTT assay; format: functional, cell-based; conditions: HepG2, 72 h
HCT-116 [12] = experiment: Cytostatic activity against p53-deficient human HCT116 cells after 72 hrs by MTT assay; format: functional, cell-based; conditions: HCT-116, 72 h; summary of the method: as §1
Hepatitis C virus [13] = experiment: Antiviral activity against Hepatitis C virus subtype 2a infected in human HuH7 cells; format: functional, organism-based, Hepacivirus hominis; conditions: genotype 2a, Huh-7
HL-60 = experiment: Antiproliferative activity against human HL60 cells after 72 hrs by XTT assay; format: functional, cell-based; conditions: HL-60, 72 h; summary of the method: as §2
Escherichia coli [14] = experiment: Antibacterial activity against Escherichia coli CCM 3954 after 24 hrs; format: functional, organism-based
K562 [15] = experiment: Cytostatic activity against human K562 cells after 72 hrs by MTT assay; format: functional, cell-based; conditions: K562, 72 h; summary of the method: as §1
Hepatitis C virus [16] = experiment: Antiviral activity against Hepatitis C virus subtype 1b infected in human HuH7 cells; format: functional, organism-based, Hepacivirus hominis; conditions: genotype 1b, Huh-7
Staphylococcus aureus [17] = experiment: Antibacterial activity against methicillin-resistant Staphylococcus aureus MRSA 4591 after 24 hrs; format: functional, organism-based
Pichia kudriavzevii = experiment: Antifungal activity against Candida crusei after 48 hrs; format: functional, organism-based

Structure (SMILES) | pIC50 (BJ) | pIC50 (CCRF-CEM) | pIC50 [2] | Activity (Enterococcus faecalis) | Activity (Candida parapsilosis) | pIC50 (A549) | Activity (Candida albicans) | Activity (Pseudomonas aeruginosa [3]) | pIC50 [4] | CC50 [5] [µM] | Activity (Candida tropicalis) | Activity (Escherichia coli [6]) | pIC50 (MRC5) | pIC50 (K562 [7]) | Activity [8] | Activity (Pseudomonas aeruginosa [9]) | Activity (Staphylococcus aureus [10]) | pIC50 (HCT-116 [11]) | pIC50 (HCT-116 [12]) | Activity (Escherichia coli [14]) | further results
CN(C)c1ncnc2c1c(-c1ccccc1)cn2[C@@H]1O[C@H](CO)[C@@H](O)[C@H]1O | < 4.00 | < 4.70 | < 4.70 | inactive | inactive | < 4.00 | inactive | inactive | < 4.70 | > 44 | inactive | inactive | < 4.00 | < 4.70 | inactive | inactive | inactive | < 4.70 | < 4.70 | inactive | CC50 [1]: > 44 µM; pIC50 (HepG2): < 4.70; pEC50 (Hepatitis C virus [13]): < 4.36; pIC50 (HL-60): < 4.70; pIC50 (K562 [15]): < 4.70; pEC50 (Hepatitis C virus [16]): 4.57; Activity (Staphylococcus aureus [17]): inactive; Activity (Pichia kudriavzevii): inactive
CNc1ncnc2c1c(-c1ccoc1)cn2[C@@H]1O[C@H](CO)[C@@H](O)[C@H]1O | 4.02 | < 4.70 | < 4.70 | inactive | inactive | < 4.70 | inactive | inactive | < 4.70 | > 44 | inactive | inactive | < 4.00 | < 4.70 | inactive | inactive | inactive | < 4.70 | < 4.70 | inactive | CC50 [1]: > 44 µM; pIC50 (HepG2): < 4.70; pEC50 (Hepatitis C virus [13]): < 4.36; pIC50 (HL-60): < 4.82; pIC50 (K562 [15]): < 4.70; pEC50 (Hepatitis C virus [16]): 4.44; Activity (Staphylococcus aureus [17]): inactive; Activity (Pichia kudriavzevii): inactive
CSc1ncnc2c1c(-c1cccs1)cn2[C@@H]1O[C@H](CO)[C@@H](O)[C@H]1O | 4.01 | < 4.70 | 5.71 | inactive | inactive | < 4.70 | inactive | inactive | < 4.70 | > 44 | inactive | inactive | < 4.00 | < 4.70 | inactive | inactive | inactive | < 4.70 | < 4.70 | inactive | CC50 [1]: > 44 µM; pIC50 (HepG2): < 4.70; pEC50 (Hepatitis C virus [13]): < 4.36; pIC50 (HL-60): 5.95; pIC50 (K562 [15]): 4.94; pEC50 (Hepatitis C virus [16]): 5.27; Activity (Staphylococcus aureus [17]): inactive; Activity (Pichia kudriavzevii): inactive
Cc1nc(N)c2c(I)cn([C@@H]3O[C@H](CO)[C@@H](O)[C@H]3O)c2n1 | 4.61 | 5.04 | 5.38 | inactive | inactive | 4.92 | inactive | inactive | 5.46 | > 44 | inactive | inactive | 4.07 | 5.95 | inactive | inactive | inactive | < 4.70 | < 4.70 | inactive | CC50 [1]: > 44 µM; pIC50 (HepG2): 5.20; pEC50 (Hepatitis C virus [13]): < 4.36; pIC50 (HL-60): 5.69; pIC50 (K562 [15]): 5.29; pEC50 (Hepatitis C virus [16]): 5.61; Activity (Staphylococcus aureus [17]): inactive; Activity (Pichia kudriavzevii): inactive
Nc1ncnc2c1c(-c1ccco1)cn2[C@@H]1O[C@H](CO)[C@@H](O)[C@H]1O | 4.74 | 7.40 | 7.30 | inactive | inactive | 7.52 | inactive | inactive | 6.68 | > 44 | inactive | inactive | 4.44 | 7.30 | inactive | inactive | inactive | 7.52 | 6.77 | inactive | CC50 [1]: > 44 µM; pEC50 (Hepatitis C virus [13]): < 4.36; pIC50 (K562 [15]): 7.40; pEC50 (Hepatitis C virus [16]): < 4.36; Activity (Staphylococcus aureus [17]): inactive; Activity (Pichia kudriavzevii): inactive
COc1nc(N)nc2c1c(-c1ccco1)cn2[C@@H]1O[C@H](CO)[C@@H](O)[C@H]1O | < 4.00 | < 4.70 | < 4.70 | inactive | inactive | < 4.70 | inactive | inactive | < 4.70 | > 44 | inactive | inactive | 4.05 | < 4.70 | inactive | inactive | inactive | < 4.70 | < 4.70 | inactive | pIC50 (HepG2): < 4.70; pIC50 (HL-60): < 4.70; pIC50 (K562 [15]): < 4.70; pEC50 (Hepatitis C virus [16]): 5.61; Activity (Staphylococcus aureus [17]): inactive; Activity (Pichia kudriavzevii): inactive
COc1nc(N)nc2c1c(-c1cccs1)cn2[C@@H]1O[C@H](CO)[C@@H](O)[C@H]1O | 4.00 | < 4.70 | < 4.70 | inactive | inactive | < 4.70 | inactive | inactive | < 4.70 | > 44 | inactive | inactive | < 4.00 | < 4.70 | inactive | inactive | inactive | < 4.70 | < 4.70 | inactive | pIC50 (HepG2): < 4.70; pIC50 (HL-60): < 4.70; pIC50 (K562 [15]): < 4.70; pEC50 (Hepatitis C virus [16]): 5.22; Activity (Staphylococcus aureus [17]): inactive; Activity (Pichia kudriavzevii): inactive
